Rows were chosen to be rich in hits. Some 2.5% of all compounds tested hit in one or more screens of this group.
FGF22 binding = binders of human FGF22 protein, primary screen, FGF22 synaptogenesis inhibitor project, biophysical, thermal shift, single point; 1.5% of 340,000 active; recombinant FGF22 thermal shift, SYPRO orange fluorescence; percent of sucrose octasulfate shift, DMSO zero; activity (Tm shift, normalised), % at 9.99 µM; AID 651658, 2012;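 active means mean Tm shift, scaled 0 neutral to 100 positive control, at about 1.3% or above, every replicate too, limit read from the data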
Target sequence (Q9HCT0 whole entry, looked up): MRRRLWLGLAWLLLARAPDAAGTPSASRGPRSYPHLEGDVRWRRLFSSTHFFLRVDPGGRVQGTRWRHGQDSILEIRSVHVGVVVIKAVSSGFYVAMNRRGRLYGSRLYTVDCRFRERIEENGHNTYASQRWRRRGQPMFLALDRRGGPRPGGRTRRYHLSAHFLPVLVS
miR-122 sensor = miR-122 Renilla sensor signal increase in Huh7, primary screen, miR-122 inhibitor project, cell-based, single point, plate reader. Huh7 miR-122 Renilla luciferase sensor, 48 h; neutral wells = 0, positive control = 100. activation (reporter increase), % at 12.5 µM. 0.3% of 340,000 active. AID 602342, 2012;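 active means mean replicate activation score at least 90 and every replicate individually at or above 90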;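 further: higher luciferase means less miR-122 activity so hits act as miR-122 inhibitors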
SIRT5 inh = SIRT5 desuccinylase inhibitors, primary screen, biochemical, fluorescence imaging, single point, set 5. NAD-dependent protein deacylase sirtuin-5, mitochondrial (Homo sapiens), Q9NXA8. Purified SirT5, succinyl-peptide AMC, trypsin-coupled fluorescence. inhibition, % at 15 µM. 1.1% of 330,000 active. AID 652115, 2013; in the data active means inhibition above about 15%
Target sequence (Q9NXA8 whole entry, looked up): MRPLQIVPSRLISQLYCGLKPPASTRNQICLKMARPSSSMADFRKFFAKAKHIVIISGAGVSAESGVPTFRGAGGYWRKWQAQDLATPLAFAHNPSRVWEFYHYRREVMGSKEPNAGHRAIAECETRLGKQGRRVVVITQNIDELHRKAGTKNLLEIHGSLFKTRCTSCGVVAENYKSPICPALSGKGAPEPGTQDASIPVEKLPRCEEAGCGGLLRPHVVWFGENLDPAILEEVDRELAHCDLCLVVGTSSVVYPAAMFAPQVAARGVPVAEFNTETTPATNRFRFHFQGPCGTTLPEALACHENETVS
S100A4 MyoIIA = inhibitors of S100A4-myosin IIA peptide binding, primary screen, biochemical, fluorescence polarization, TAMRA-MyoIIA peptide; Protein S100-A4 (Homo sapiens), P26447; inhibition, % at 10.7 µM; 0.14% of 360,000 active; AID 652163, 2013;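 active means mean inhibition of at least 70% across replicates, with every replicate also reaching that level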
Target sequence (P26447 whole entry, looked up): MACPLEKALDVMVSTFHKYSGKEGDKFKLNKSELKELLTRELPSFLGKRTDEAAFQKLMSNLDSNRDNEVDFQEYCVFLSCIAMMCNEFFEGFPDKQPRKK
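Material: human S100A4 monomer with TAMRA-labelled myosin IIA peptide; buffer or medium: HEPES pH 7.2 with CaCl2, KCl, NaCl, DTT, Triton; compound dosing: one concentration per compound; schedule: 5 min incubation before reading; benchmarks: neutral control DMSO, positive control TFP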
E-selectin induc = E-selectin induction in HUVECs, primary screen, imaging, HUVEC, immunofluorescence imaging, single point | activation, % at 7.58 µM | normalized: neutral wells 0, TNF-alpha wells 100 | P16581 | 0.37% of 260,000 active;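 active means mean E-selectin-positive cell signal at least 10% of the positive control, reached in at least 60% of replicates, without over 20% cell loss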
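Test system: HUVEC; input: 3,000 HUVEC/well; measured by: immunofluorescence imaging; read-out: % PE-positive cells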
* = called active by the depositor; [ ] = remark or other dose.

How did N#Cc1ccccc1COC(=O)CCCC1=NS(=O)(=O)c2ccccc2N1 do in these assays?
FGF22 binding: 0; miR-122 sensor: 13; SIRT5 inh: 32*; S100A4 MyoIIA: -4; E-selectin induc: 1

How did C[C@@H]1CCCCO[C@@H](CN(C)S(=O)(=O)c2ccccc2)[C@H](C)CN([C@@H](C)CO)C(=O)c2cc(NC(=O)Nc3ccccc3)ccc2O1 do in these assays?
FGF22 binding: 2.0*; miR-122 sensor: -6[16.7 µM]; SIRT5 inh: 6; S100A4 MyoIIA: -6

How did O=C1c2ccccc2C(=O)c2c1cccc2N1CCCC1 do in these assays?
FGF22 binding: 0; miR-122 sensor: -7; SIRT5 inh: 9; S100A4 MyoIIA: 0; E-selectin induc: 1

Results for Cc1noc(C)c1NC(=O)Nc1ccc2c(c1)C(=O)N([C@@H](C)CO)C[C@H](C)[C@H](CN(C)C(=O)Nc1ccc3c(c1)OCO3)O2 ?
FGF22 binding: 1; miR-122 sensor: -1[16.7 µM]; SIRT5 inh: 2; S100A4 MyoIIA: 3; E-selectin induc: 0

Results for O=C(NCCCN1CCOCC1)c1ccc(Br)cc1 ?
miR-122 sensor: -1

What do the screens show for `COc1ccc(C(=O)O)cc1S(=O)(=O)Nc1ccc(C)cc1`?
FGF22 binding: 0; SIRT5 inh: 4; S100A4 MyoIIA: -1; E-selectin induc: 1

What do the screens show for `C[C@H](CO)N1C[C@H](C)[C@H](CN(C)Cc2ccncc2)Oc2ccc(NC(=O)CCCCCC(=O)Nc3ccccc3N)cc2C1=O`?
FGF22 binding: 0; miR-122 sensor: -1[16.7 µM]; S100A4 MyoIIA: 11

How did C[C@@H]1CN([C@H](C)CO)C(=O)c2cccc(NC(=O)C3CC3)c2O[C@@H]1CN(C)CC1CC1 do in these assays?
FGF22 binding: 0; miR-122 sensor: -10[16.7 µM]; SIRT5 inh: -7; S100A4 MyoIIA: -35; E-selectin induc: 77*

What do the screens show for `C[C@H](CO)N1C[C@H](C)[C@H](CN(C)C)Oc2ncc(-c3ccccc3F)cc2C1=O`?
FGF22 binding: 0; miR-122 sensor: -4[16.7 µM]; SIRT5 inh: 17*; S100A4 MyoIIA: 2; E-selectin induc: 0

What do the screens show for `COC(=O)c1sc(C(C)(C)C)cc1CS(=O)(=O)c1ccc(Cl)cc1`?
FGF22 binding: 15*; SIRT5 inh: -1; S100A4 MyoIIA: 7

What do the screens show for `COc1ccc(OCC(=O)Nc2ccc(NC(=O)c3ccco3)cc2)cc1`?
miR-122 sensor: 1

What do the screens show for `Cc1cc(=O)[nH]c(SCC(=O)NC(C)C2CC3CCC2C3)c1C#N` (centres undefined)?
FGF22 binding: 44*; SIRT5 inh: 0; S100A4 MyoIIA: 0

How did COCC(=O)Nc1ccc2c(c1)C(=O)N(C)[C@H]1CC[C@H](CC(=O)NCc3ccc(OC)cc3)O[C@@H]1CO2 do in these assays?
FGF22 binding: 0; miR-122 sensor: -8[16.7 µM]; E-selectin induc: 0

What do the screens show for `C[C@@H]1CN([C@@H](C)CO)C(=O)Cc2cc(NC(=O)C3CCCCC3)ccc2O[C@H]1CN(C)Cc1ccccc1`?
FGF22 binding: 0; miR-122 sensor: -6[16.7 µM]; SIRT5 inh: 5; S100A4 MyoIIA: -13; E-selectin induc: 0

How did Cc1noc(C)c1NC(=O)Nc1cccc2c1O[C@H](CN(C)C(=O)Nc1c(C)noc1C)[C@H](C)CN([C@H](C)CO)C2=O do in these assays?
FGF22 binding: 0; miR-122 sensor: 7[16.7 µM]; SIRT5 inh: -6; S100A4 MyoIIA: -9; E-selectin induc: 0

Results for S=C(N/N=C/c1ccccc1Cl)Nc1ccccc1 ?
miR-122 sensor: 7

What do the screens show for `CCOC(=O)c1c(CC(C)C)csc1/N=C/C1C(=O)CCCC1=O`?
FGF22 binding: 0; SIRT5 inh: -5; S100A4 MyoIIA: -14; E-selectin induc: 33*

What do the screens show for `CCOC(=O)c1cccc(NC(=O)c2cc(C)nn2-c2ccccc2)c1`?
FGF22 binding: 0; miR-122 sensor: -1; SIRT5 inh: -4; S100A4 MyoIIA: -6; E-selectin induc: 41*

Results for COc1cccc(NC(=O)N[C@@H]2C=C[C@H](CC(=O)Nc3ccc(-c4ccccc4)cc3)O[C@H]2CO)c1 ?
FGF22 binding: 0; SIRT5 inh: 3; S100A4 MyoIIA: -16; E-selectin induc: 0

How did C[C@@H]1CN([C@@H](C)CO)C(=O)Cc2cc(NS(=O)(=O)c3cccs3)ccc2O[C@H]1CN(C)C(=O)Nc1ccc(F)cc1 do in these assays?
FGF22 binding: 0; miR-122 sensor: 3[16.7 µM]; SIRT5 inh: -5; S100A4 MyoIIA: 0; E-selectin induc: 30*

What do the screens show for `CNC[C@@H]1OCCCC[C@H](C)Oc2ccc(NS(C)(=O)=O)cc2C(=O)N([C@@H](C)CO)C[C@@H]1C`?
FGF22 binding: 0; miR-122 sensor: 20[16.7 µM]; SIRT5 inh: 5; S100A4 MyoIIA: 89*; E-selectin induc: 0

How did CCc1ccc(NC(=O)c2nc(S(=O)(=O)Cc3ccccc3)ncc2Cl)cc1 do in these assays?
FGF22 binding: 0; miR-122 sensor: 20; SIRT5 inh: -1; S100A4 MyoIIA: -6; E-selectin induc: 0

Results for CCC(=O)N(C)C[C@@H]1[C@@H](c2ccc(-c3ccccc3F)cc2)[C@H](CO)N1C(C)=O ?
FGF22 binding: -1; miR-122 sensor: 8[16.7 µM]; SIRT5 inh: 22*; S100A4 MyoIIA: 6; E-selectin induc: 0

What do the screens show for `O=C(O)c1ccc(-c2ccc(/C=C3\NC(=O)N(Cc4ccc(Cl)cc4)C3=O)o2)cc1Cl`?
FGF22 binding: 0; miR-122 sensor: 1; SIRT5 inh: 26*; S100A4 MyoIIA: -4

Results for COc1ccccc1S(=O)(=O)N[C@@H]1CC[C@@H](CCNC(=O)C2CCC2)O[C@H]1CO ?
FGF22 binding: 0; SIRT5 inh: 1; S100A4 MyoIIA: -1; E-selectin induc: -1

Results for Cc1ccc(N=C2NC(=O)/C(=C/c3cn(C)c4ccccc34)S2)cc1C ?
FGF22 binding: 0; miR-122 sensor: 6; SIRT5 inh: 26*; S100A4 MyoIIA: -3; E-selectin induc: 1

Source: PubChem BioAssay
